ChEMBL document CHEMBL2150944, “Antimalarial activity of pyrroloiminoquinones from the Australian marine sponge Zyzzya sp” (J Med Chem, 2012)
Structures can show the parent of a compound that is named as a salt. Calls of active or inactive are those of the source. The rule behind the calls is not given here.

Assays:
[1] = test system: Mus musculus; assay: Toxicity in Swiss albino mouse assessed as body weight loss > 10 % upto 4 mg/kg/day, sc for 4 days; type: organism-based; design: route subcutaneous; conditions: in vivo, 96 h
How it was run: (§1)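 Healthy mice dosed subcutaneously daily for 4 consecutive days, compound in Tween 80/ethanol (7/3 v/v) diluted 10-fold in distilled water (~0.2 mL). Mice are assessed before and after dosing for weight loss >10%, ruffled coat, shaking, severe pallor, reduced activity and behaviour changes.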

[2] = test system: Mus musculus; assay: Toxicity in Swiss albino mouse assessed as shaking upto 4 mg/kg/day, sc for 4 days; type: organism-based; design: route subcutaneous; conditions: in vivo, 96 h; how it was run: as §1
[3] = test system: Mus musculus; assay: Toxicity in Swiss albino mouse assessed as severe pallor upto 4 mg/kg/day, sc for 4 days; type: organism-based; design: route subcutaneous; conditions: in vivo, 96 h; how it was run: as §1
[4] = test system: Mus musculus; assay: Toxicity in Swiss albino mouse assessed as ruffled coat at 8 mg/kg/day for 4 days; type: organism-based; conditions: in vivo, 96 h; how it was run: as §1
[5] = Plasma concentration in Swiss mouse at 8 mg/kg, sc administered as solution measured 1 hr post dose; type: ADME, organism-based; design: dose 8 mg/kg, route subcutaneous
How it was run: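 Nonfasted male Swiss outbred mice (26−34 g), nominal 8 mg/kg subcutaneous into the dorsal skinfold in saline vehicle with 5−7% DMSO. Blood is drawn by cardiac puncture under isoflurane at 0.25, 1 or 4 h (n = 2 per time point) into stabilizer. Plasma is precipitated with acetonitrile and quantified by UPLC−MS against standards in blank mouse plasma.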

[6] = Intrinsic clearance in mouse liver microsomes assessed as per mg of protein at 1 uM after 60 mins; type: ADME, Microsome; conditions: read-out: CLH
How it was run: (§2)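 1 μM compound incubated at 37 °C with human or mouse liver microsomes (0.4 mg/mL protein) in 0.1 M phosphate pH 7.4. Reaction started with an NADPH-regenerating system plus MgCl2 and quenched with ice-cold acetonitrile at time points up to 60 min. Parent loss is followed by LC−MS and fitted to exponential decay, giving half-life and in vitro CLint.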

[7] = test system: HEK293; assay: Cytotoxicity against human HEK293 cells assessed as growth inhibition after 72 hrs by Alamar blue assay; type: cell-based; conditions: HEK293, 72 h
How it was run: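 HEK293 adherent cells (3000/well) were incubated with compound for 72 h at 37 °C and 5% CO2. Medium was removed, then 10% Alamar Blue was added for 5−6 h. Fluorescence was read at ex 535/em 590 nm. Inhibition was normalised to DMSO and 10 μM puromycin controls. IC50 came from nonlinear variable-slope regression of % inhibition against log dose.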

[8] = Intrinsic clearance in human liver microsomes assessed as per mg of protein at 1 uM after 60 mins; type: ADME, Microsome; conditions: read-out: CLH; how it was run: as §2
[9] = test system: Plasmodium berghei; assay: Antimalarial activity against chloroquine-sensitive Plasmodium berghei ANKA infected in Swiss albino mouse assessed as suppression of parasitemia at 4 mg/kg/day, ip measured on day 4 post infection by Giemsa staining; type: functional, organism-based
[10] = test system: Plasmodium falciparum; assay: Antimalarial activity against chloroquine-sensitive Plasmodium falciparum 3D7 ring stage assessed as growth inhibition at 204 nM after 10 hrs by [3H]-hypoxanthine incorporation assay; type: functional, organism-based
How it was run: (§3)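 Synchronous 3D7 rings (~10−16 h post-invasion) or trophozoites (~24−30 h post-invasion), 0.5% parasitemia, 5% hematocrit, exposed 4, 6 or 10 h to compound or 0.04% DMSO vehicle. Cultures are washed, plated in triplicate with 0.5 μCi 3H-hypoxanthine, and incorporation is counted after ~48−72 h. Percent growth is relative to matched vehicle controls, from at least two independent experiments.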

[11] = Half life in human liver microsomes at 1 uM after 60 mins; type: ADME, Microsome; how it was run: as §2
[12] = test system: Plasmodium falciparum; assay: Antimalarial activity against chloroquine-sensitive Plasmodium falciparum 3D7 assessed as growth inhibition after 72 hrs by DAPI staining; type: functional, organism-based; conditions: 3D7, 72 h
How it was run: (§4)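 P. falciparum 3D7 or Dd2 at 2% or 3% parasitemia, 0.3% hematocrit, exposed 72 h at 37 °C, 5% CO2. Staining with DAPI plus saponin and Triton X-100, 5 h at room temperature in the dark, then confocal imaging and automated counting of parasite spots. Percent inhibition is calculated against DMSO and 2 μM artemisinin controls.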

[13] = test system: Mus musculus; assay: Toxicity in Swiss albino mouse assessed as reduced activity upto 4 mg/kg/day, sc for 4 days; type: organism-based; design: route subcutaneous; conditions: in vivo, 96 h; how it was run: as §1
[14] = test system: Mus musculus; assay: Toxicity in Swiss albino mouse assessed as behaviour changes upto 4 mg/kg/day, sc for 4 days; type: organism-based; design: route subcutaneous; conditions: in vivo, 96 h; how it was run: as §1
[15] = test system: Plasmodium falciparum; assay: Antimalarial activity against chloroquine-sensitive Plasmodium falciparum 3D7 ring stage assessed as growth inhibition at 408 nM after 10 hrs by [3H]-hypoxanthine incorporation assay; type: functional, organism-based; how it was run: as §3
[16] = test system: Plasmodium falciparum; assay: Antimalarial activity against chloroquine-sensitive Plasmodium falciparum 3D7 trophozoite stage assessed as growth inhibition at 204 nM after 10 hrs by [3H]-hypoxanthine incorporation assay; type: functional, organism-based; how it was run: as §3
[17] = test system: Mus musculus; assay: Toxicity in Swiss albino mouse assessed as body weight loss > 10 % at 8 mg/kg/day, sc for 4 days; type: organism-based; design: route subcutaneous; conditions: in vivo, 96 h; how it was run: as §1
[18] = Half life in mouse liver microsomes at 1 uM after 60 mins; type: ADME, Microsome; how it was run: as §2
[19] = test system: Plasmodium falciparum; assay: Antimalarial activity against chloroquine-sensitive Plasmodium falciparum 3D7 trophozoite stage assessed as growth inhibition at 408 nM after 10 hrs by [3H]-hypoxanthine incorporation assay; type: functional, organism-based; how it was run: as §3
[20] = Selectivity index, ratio of IC50 for human HEK293 cells to IC50 for chloroquine-sensitive Plasmodium falciparum 3D7; type: toxicity, cell-based; conditions: read-out: Ratio IC50
[21] = test system: Mus musculus; assay: Toxicity in Swiss albino mouse assessed as ruffled coat upto 4 mg/kg/day for 4 days; type: organism-based; conditions: in vivo, 96 h; how it was run: as §1
[22] = Selectivity index, ratio of IC50 for human HEK293 cells to IC50 for chloroquine-resistant Plasmodium falciparum Dd2; type: toxicity, cell-based; conditions: read-out: Ratio IC50
[23] = test system: Mus musculus; assay: Toxicity in Swiss albino mouse assessed as reduced activity at 8 mg/kg/day, sc for 4 days; type: organism-based; design: route subcutaneous; conditions: in vivo, 96 h; how it was run: as §1
[24] = test system: Plasmodium falciparum; assay: Antimalarial activity against chloroquine-resistant Plasmodium falciparum Dd2 assessed as growth inhibition after 72 hrs by DAPI staining; type: functional, organism-based; conditions: Dd2, 72 h; how it was run: as §4

| Structure (SMILES) | IC50 [7] [µM] | growth inhibition (GI) [10] | IC50 [12] [µM] | growth inhibition (GI) [15] | growth inhibition (GI) [16] | growth inhibition (GI) [19] | selectivity ratio [20] | selectivity ratio [22] | IC50 [24] [µM] | further results |
| --- | --- | --- | --- | --- | --- | --- | --- | --- | --- | --- |
| C[N+]1=C2C=C(NCCc3ccc(O)cc3)C(=O)c3[nH]cc(c32)CC1.O=C([O-])C(F)(F)F [MAKALUVAMINE J TFA SALT] | 1.2 | Active | 0.025 | Active | Active | Active | 48 | 54 | 0.022 | Activity [1]: Non-toxic; Activity [2]: Non-toxic; Activity [3]: Non-toxic; Activity [4]: Toxic; concentration at 1 h [5]: 1700 nM; microsomal CLint at 1 µM [6]: 41 µL/min/mg; microsomal CLint at 1 µM [8]: < 5 µL/min/mg; Activity [9]: inactive; half-life at 1 µM [11]: > 350 min; Activity [13]: Non-toxic; Activity [14]: Non-toxic; Activity [17]: Toxic; half-life at 1 µM [18]: 42 min; Activity [21]: Non-toxic; Activity [23]: Toxic |
| Cn1cc2c3c1C(=O)C(NCCc1ccc(O)cc1)=CC3=NCC2 [MAKALUVAMINE K TFA SALT] | 1.1 | – | 0.396 | – | – | – | 3 | 4 | 0.3 | – |
| C[N+]1=C2C=C(N/C=C/c3ccc(O)cc3)C(=O)c3[nH]cc(c32)CC1 [MAKALUVAMINE L] | 1.4 | – | 0.04 | – | – | – | 35 | 66 | 0.021 | – |
| Cn1cc2c3c1C(=O)c1[nH]cc(-c4ccc(O)cc4)c1C3=[N+](C)CC2 [TSITSIKAMMAMINE C TRIFLUROACETATE] | 3.6 | Active | 0.013 | Active | Active | Active | 276 | 200 | 0.018 | – |
